Results published in PubChem BioAssay AID651945 (The Scripps Research Institute Molecular Screening Center, 2012).

Target: Heat shock 70 kDa protein 1A (Homo sapiens) (UniProt P0DMV8)
Assay: Hsp70 mRNA induction by activators, late-stage follow-up, orthogonal assay, cell-based, fluorescence, HeLa (AID 651945)
Conditions: qRT-PCR, 4 h, at 10 µM, stronger effect = higher value
In short: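 system = HeLa cells, human Hsp70 gene expression | timing = 4 h compound exposure before cell harvest | measured by = Hsp70 and GAPDH transcript levels by qRT-PCR | read-out basis = GAPDH-normalized Hsp70 mRNA fold change versus DMSO | controls = DMSO vehicle-treated cells as baseline reference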

Sequence of Heat shock 70 kDa protein 1A (Homo sapiens) (P0DMV8 whole entry, looked up): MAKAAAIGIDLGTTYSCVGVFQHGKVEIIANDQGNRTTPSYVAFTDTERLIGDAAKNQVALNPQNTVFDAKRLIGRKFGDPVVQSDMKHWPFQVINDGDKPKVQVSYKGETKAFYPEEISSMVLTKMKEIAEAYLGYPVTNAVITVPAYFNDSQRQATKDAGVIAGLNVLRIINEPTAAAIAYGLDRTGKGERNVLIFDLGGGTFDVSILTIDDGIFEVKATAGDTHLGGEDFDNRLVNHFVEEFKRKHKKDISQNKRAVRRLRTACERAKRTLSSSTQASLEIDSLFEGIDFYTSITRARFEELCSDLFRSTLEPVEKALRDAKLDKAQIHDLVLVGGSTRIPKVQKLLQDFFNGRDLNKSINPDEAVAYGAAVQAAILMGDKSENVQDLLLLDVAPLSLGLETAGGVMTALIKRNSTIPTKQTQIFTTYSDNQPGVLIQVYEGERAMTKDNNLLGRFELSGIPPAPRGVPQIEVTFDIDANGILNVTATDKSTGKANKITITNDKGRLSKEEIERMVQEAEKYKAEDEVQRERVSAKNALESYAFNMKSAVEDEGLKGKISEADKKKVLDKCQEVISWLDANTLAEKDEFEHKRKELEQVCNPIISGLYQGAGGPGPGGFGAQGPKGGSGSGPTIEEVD

Compound: COc1ccc(/C=C/C=C2C(=O)NC(=O)NC2=O)cc1
- fold change: 2.4
